Test results reported in ChEMBL document CHEMBL1142527, “Tricyclic [1,2,4]triazine 1,4-dioxides as hypoxia selective cytotoxins” (J Med Chem, 2008).

Legend:
[1] = Solubility at 22 degC in culture medium in presence of 5% fetal calf serum; assay type: physicochemical; settings: culture medium with 5% fetal calf serum; read-out: solubility
Procedure, shortened: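 Solubility of the HCl salts is determined in culture medium containing 5% fetal calf serum at 22 °C.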

HT-29 [2] = test: Cytotoxicity against human HT-29 cells after 4 hrs under strict hypoxic condition; assay type: functional, cell-based
HT-29 [3] = test: Hypoxic cytotoxicity ratio, ratio of aerobic IC50 to anoxic IC50 for human HT-29 cells; assay type: functional
SiHa [4] = test: Cytotoxicity against human SiHa cells after 4 hrs under strict hypoxic condition; assay type: functional, cell-based
SiHa [5] = test: Hypoxic cytotoxicity ratio, ratio of aerobic IC50 to anoxic IC50 for human SiHa cells; assay type: functional
HT-29 [6] = test: Drug diffusion coefficient in human HT-29 multicellular layer under 95% oxygen by liquid scintillation counting; assay type: ADME, cell-based
Procedure, shortened: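 Tissue diffusion coefficient D measured in HT29 multicellular layers held under 95% O₂ to suppress bioreductive metabolism. Reported as ×10⁻⁷ cm²s⁻¹.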

HT-29 [7] = test: Metabolic stability in human HT-29 multicellular layer assessed as apparent first-order rate constant under anoxic condition; assay type: ADME, cell-based
Procedure, shortened: (§1)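 Stirred single-cell suspensions of anoxic HT29 cells are exposed for 3 h at a drug concentration giving roughly one log kill by 1 h. Clonogenic survival is followed, and extracellular drug is monitored by HPLC. Concentration-time data are fitted for the apparent first-order metabolic rate constant k_met, scaled to MCL cell density. CT₁₀ and M₁₀ (drug metabolized at 10% survival) are interpolated from the fitted PK/PD model.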

HT-29 [8] = test: Cytotoxicity against human HT-29 cells assessed as AUC-time curve providing 10% surviving fraction by clonogenic assay; assay type: functional
HT-29 [9] = test: Drug metabolism in human HT-29 cells assessed as amount of drug metabolized for one log of cell kill at their CT10 concentration for 1 hr; assay type: ADME, cell-based; settings: ht-29, 1 h; procedure, shortened: as §1

Row | Structure (SMILES) | solubility [1] | IC50 (HT-29 [2]; Homo sapiens, HT-29, 4 h) | Ratio IC50 (HT-29 [3]) | IC50 (SiHa [4]; Homo sapiens, SiHa, 4 h) | Ratio IC50 (SiHa [5]) | D (HT-29 [6]) | Activity (HT-29 [7]) | Activity (HT-29 [8]) | Activity (HT-29 [9]) | IC50 (HT-29 [2]; ht-29) | IC50 (SiHa [4]; siha) | Activity (HT-29 [9]; 1 h)
1 | CN(C)CCNc1n[n+]([O-])c2c3c(ccc2[n+]1[O-])CCC3 | > 54 mM | 3 µM | 67 | 1.6 µM | 99 | 8.4e-07 cm²/s | 0.74 min⁻¹ | 26.3 µM·h | 2219 µM | – | – | –
2 | CCCN(CCC)CCNc1n[n+]([O-])c2cc3c(cc2[n+]1[O-])CCC3 | 20 mM | 2.5 µM | 77 | 0.7 µM | 91 | 1.92e-06 cm²/s | 1.07 min⁻¹ | 31.8 µM·h | 3941 µM | – | – | –
3 | CN(C)CCNc1n[n+]([O-])c2cc3c(cc2[n+]1[O-])CCO3 | > 48 mM | – | 23 | – | 87 | 4.3e-07 cm²/s | 3.15 min⁻¹ | 18.6 µM·h | – | 2.4 µM | 0.3 µM | 6732 µM
4 | [O-][n+]1nc(NCCN2CCCCC2)[n+]([O-])c2cc3c(cc21)CCC3 | 1.9 mM | 5.8 µM | 49 | 1.3 µM | 143 | 1.19e-06 cm²/s | 1.25 min⁻¹ | 15.6 µM·h | 2444 µM | – | – | –
5 | CN(C)CCNc1n[n+]([O-])c2cc3c(cc2[n+]1[O-])CCC3 | > 51 mM | 2.3 µM | 152 | 0.7 µM | 111 | 5.9e-07 cm²/s | 0.44 min⁻¹ | 16 µM·h | 815 µM | – | – | –
